Sampled rows, rich in hits. Any-hit rate of the full collection: about 0.95%.
ASAP1 GAP inh: blocks human ASAP1-stimulated Arf1 GTP hydrolysis. Q9ULH1. GDP FP detection. inhibition, % at 16.5 µM. 0.19% of 360,000 active. AID 624377; in the data active = inhibition above about 25%
HNF4A DNA FP: change in binding of human HNF4 alpha to DNA | P41235 | 0.3% of 360,000 active | activity change, % at 10 µM | HNF4a-FITC DNA binding, fluorescence polarization, 1 h; in the data active = activity change above about 30%, passing the limit was not always enough
CSN inh: blocks human CSN-mediated cullin deneddylation; inhibition, % at 12.5 µM; AID 651999; Purified CSN, SCF-Nedd8-OG deneddylation, fluorescence polarization; 0.38% of 360,000 active;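 active = pattern-corrected inhibition above about 35%, with an unprinted fluorescence ratio check between 0.5 and 1.5, limit read from the data, passing the limit was not always enough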
Target sequence (Q92905 whole entry, looked up, one chain of several): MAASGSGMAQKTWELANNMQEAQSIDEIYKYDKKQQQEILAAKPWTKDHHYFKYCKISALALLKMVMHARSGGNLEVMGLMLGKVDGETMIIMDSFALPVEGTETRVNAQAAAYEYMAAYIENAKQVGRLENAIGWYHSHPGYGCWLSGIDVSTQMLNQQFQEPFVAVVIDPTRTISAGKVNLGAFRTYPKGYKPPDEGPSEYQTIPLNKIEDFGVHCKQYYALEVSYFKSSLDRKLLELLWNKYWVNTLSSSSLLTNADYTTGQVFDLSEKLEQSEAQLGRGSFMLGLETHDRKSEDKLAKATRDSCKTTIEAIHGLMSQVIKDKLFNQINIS
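Material: human Csn5 produced in HEK293T cells; Input: enzyme 0.24 nM; Reagent: SCFSkp2-Nedd8OG substrate at 10 nM final; Dosing: 12.5 µM compound; Incubation: 90 min reaction at room temperature; Detection: fluorescence polarization of the substrate; Evaluation: % inhibition of substrate cleavage by Csn5; Control set: substrate-only high control, full reaction low control.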
ARFGAP1 inh: rat ARFGAP1 inhibition. Q62848. Arfgap1-stimulated ARF1 GTP hydrolysis, GDP FP detection. inhibition, % at 16.5 µM. 0.26% of 360,000 active. AID 651572;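 active = inhibition above a per-plate limit, mean inhibition of low control wells plus 3 SD, cut at about 25% in these data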
Target sequence (Q62848 1-136 limits assumed): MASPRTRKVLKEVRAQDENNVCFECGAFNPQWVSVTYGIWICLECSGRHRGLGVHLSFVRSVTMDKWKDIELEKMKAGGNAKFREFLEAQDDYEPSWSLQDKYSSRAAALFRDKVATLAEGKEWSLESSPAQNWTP
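Material – truncated rat Arfgap1 GAP domain · Buffer or medium – HEPES-based buffer, pH 7.5 · Reagent – human ARF1(Δ1-17)-GTP substrate · Dosing – 16.5 µM single point, 1.26% DMSO · Schedule – GTP hydrolysis reaction 2 h at 25 °C · Technique – GDP detection by fluorescence polarization · Benchmarks – No-Arfgap1 wells (100%) versus DMSO full-reaction wells (0%) · Repeats – single replicate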
Of the large screens only hits and unclear results are named; the others gave an inactive call.

CC(=O)c1ccc2c(c1)C1C(Cl)C(Sc3ccccc3[N+](=O)[O-])CC1C(C(=O)O)N2 (stereo unspecified)	none
CCCNC(=O)c1c(N)n(CC2CCCO2)c2nc3ccccc3nc12 (stereo unspecified)	CSN inh 39.5
CN1CCN(c2nc(Cl)ncc2F)CC1	none
COC(=O)c1nc(-c2ccc3c(n2)C(=O)C(N)=C(OC)C3=O)c(N)c(-c2ccc(OC)c(OC)c2O)c1C	ASAP1 GAP inh 30.5
Cc1ccc(N2C(=O)/C(=C/N3CCN(C(=O)c4ccco4)CC3)C(=O)NC2=S)cc1C	none
O=C1CC(=O)N(Cc2ccccc2)C(=O)N1Cc1ccccc1	HNF4A DNA FP 52.3, CSN inh 36.1
Cc1ccc(/C=C2\C(=O)NC(=S)N(c3ccc(F)cc3)C2=O)o1	none
CCCOP(=O)(OCCC)C(NC(=O)c1cc(OC)c(OC)c(OC)c1)c1ccccc1 (stereo unspecified)	HNF4A DNA FP 128.8
CCOc1ccc(-n2c(-c3cccs3)nc3ccccc3c2=O)cc1	none
Cc1ccc(S(=O)(=O)N2Cc3cc(-c4ccccc4)ccc3-n3nncc3C2)cc1	HNF4A DNA FP 47.9
CCCCn1c(=O)c(C(=O)Nc2ccccc2C)c(O)c2ccccc21	HNF4A DNA FP 39.1 (no result: ASAP1 GAP inh, ARFGAP1 inh)
CC12CNCC(C)(CNC1)C2O (stereo unspecified)	none
COc1nc2ccccc2nc1N1CCN(C)CC1	none
Nc1c(C(=O)OC2CCCCC2)c2nc3ccccc3nc2n1CC1CCCO1 (stereo unspecified)	none
CC(C)c1ccc(N2C(=O)NC(=O)/C(=C\C=C\c3ccco3)C2=O)cc1	none (no result: HNF4A DNA FP, CSN inh)
NC(=O)C1CCN(/C=C2\C(=O)NC(=O)N(Cc3ccco3)C2=O)CC1	none
Cc1ccnc(NC(=O)CCCc2ccc(N(CCCl)CCCl)cc2)n1	CSN inh 83.8
CCNC(=O)NNC(=O)C1CC(c2cccnc2)=NO1 (stereo unspecified)	none
CCCCCCn1c(O)c(C=NCCCn2ccnc2)c(=O)[nH]c1=O	HNF4A DNA FP 67.1, CSN inh 53.0
COc1ccc(N2C(=O)NC(=O)/C(=C\c3cn(C)c4ccccc34)C2=O)cc1	HNF4A DNA FP 107.9 (no result: ASAP1 GAP inh, ARFGAP1 inh)
O=C1NC(=S)N(c2ccc(Br)cc2)C(=O)/C1=C/N1CCN(C(=O)c2ccco2)CC1	HNF4A DNA FP 49.2, CSN inh 57.4
Cn1cc(C=C(C#N)C#N)c2ccccc21	CSN inh 36.3
Cc1ccccc1-c1ccc2n1Cc1cnnn1-c1ccccc1-2	none
C=CCN1C(=O)/C(=C/c2ccc(N3CCOCC3)o2)C(=O)NC1=S	HNF4A DNA FP 80.3, CSN inh 102.8
Cc1ccc(N2C(=O)/C(=C/c3ccc(CN(CCC#N)S(C)(=O)=O)o3)C(=O)NC2=S)cc1	CSN inh 47.5 (no result: ASAP1 GAP inh, ARFGAP1 inh)
CCC(=NCCCN1CCOCC1)c1c(O)n(-c2ccccc2C)c(=O)[nH]c1=O	none
COc1cc(OC)c(OC)cc1/C=C1/C(=O)NC(=O)N(Cc2ccccc2)C1=O	none
Cc1ccc(-n2c(O)c(/C=C/C=Nc3ccccc3)c(=O)[nH]c2=O)cc1	HNF4A DNA FP 71.0
COc1ccc(CC2(CCc3ccncc3)C(=O)NC(=O)NC2=O)cc1OC	none
CCn1nc(-c2cccs2)nc2c(=O)n(C)c(=O)nc1-2	HNF4A DNA FP 100.2, CSN inh 63.0 (no result: ASAP1 GAP inh, ARFGAP1 inh)
Nc1c(C(=O)NCc2ccco2)c2nc3ccccc3nc2n1Cc1ccccc1	none
CC[n+]1c(/C=C/N(C)c2ccccc2)sc2ccc(Cl)cc21	none
O=C1CC(=O)N(Cc2ccccc2)C(=O)N1	none
CCOP(=O)(OCC)C(NC(=O)c1ccccc1)C(Cl)(Cl)Cl (stereo unspecified)	none
COCCCNC(=O)Cn1cc(/C=C2\C(=O)NC(=O)N(c3ccccc3F)C2=O)c2ccccc21	HNF4A DNA FP 57.0 (no result: ASAP1 GAP inh, ARFGAP1 inh)
COCCNC(=O)Cn1cc(/C=C2\C(=O)NC(=O)N(c3ccccc3F)C2=O)c2ccccc21	none
O=C1NC(=O)N(c2ccccc2)C(=O)/C1=C/c1ccoc1	CSN inh 44.4
CC(C)OCCCNC(=O)c1c(N)n(CC2CCCO2)c2nc3ccccc3nc12 (stereo unspecified)	CSN inh 35.6
O=C1NC(=O)N(CCc2ccc(F)cc2)C(=O)/C1=C/c1ccco1	CSN inh 43.2
O=c1[nH]c(=S)[nH]c(O)c1N=Nc1ccc(S(=O)(=O)N2CCc3ccccc32)cc1	none
COc1cccc(-n2c(/C=C/c3ccc(O)c(O)c3)nc3ccccc3c2=O)c1	HNF4A DNA FP 57.3

Screens (PubChem BioAssay)
